Source: PubChem
Hits are enriched below; roughly 2.9% of the tested compounds scored in any of these assays.
Tn7 DDE FP = disrupts Tn7 cyclic peptide binding to fibrin D-Dimer-E complex; inhibition, % at 8.3 µM; FP displacement of FITC-Tn7 peptide from fibrin DD(E); 0% = median of compound wells per plate; 0.13% of 370,000 active; AID 720508; P02675;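 active means inhibition above the mean of compounds falling within the control limits plus 3 SD of them, cut at about 14% in these data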;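 further: 0% = plate median of compound wells and 100% = 10 µM Aha-Tn7 peptide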
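Test system: human clot-derived fibrin DD(E) complex / Quantity: 2 µM final DD(E) protein / Incubation: 10 min plus 3 h, room temperature / Measured by: fluorescence polarization / Benchmarks: high control of 10 µM Aha-Tn7 peptide / Replicates: singlicate testing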
Tn6 DDE FP = disrupts Tn6 cyclic peptide binding to fibrin D-Dimer-E complex. inhibition, % at 8.3 µM. P02675. 0.21% of 370,000 active. AID 720509. Fibrin DD(E) TRITC-Tn6 fluorescence polarization displacement;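 active means inhibition above a per-campaign cutoff: mean of compounds within control limits plus 3 SD, cut at about 15% in these data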;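 further: 0% = median of all compound wells on the plate and 100% = blocking peptide control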
proKLK7 act = activators of human kallikrein-7 zymogen; P49862; purified proKLK7, EDANS-DABCYL substrate fluorescence; 100% is mature enzyme control, 0% vehicle; activation, % at 7 µM; 0.9% of 370,000 active; AID 652039;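 active means activation above the mean of all tested compounds plus 3 SD, computed per campaign excluding outliers beyond control limits, cut at about 13% in these data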
CRFBP-R2 block = antagonists of CRF-binding protein/CRF-R2 receptor complex; HEK293 CRF-R2/CRF-BP, CRF-induced calcium fluorescence; inhibition, % at 11.8 µM; 0.59% of 350,000 active;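 active means inhibition of the ligand-induced calcium signal above about 50% at the single tested concentration, limit read from the data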
NRP1-CendR mod = modulators of CendR peptide binding to human neuropilin-1 | O14786 | FAM-RPARPAR peptide binding to NRP-1, fluorescence polarization | inhibition, % at 25 µM | 0.85% of 360,000 active;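 active means inhibition or corrected inhibition above about 18%, plus a signal ratio from 0.5 to 1.5, limit read from the data, passing the limit was not always enough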
Target sequence (O14786 whole entry, looked up): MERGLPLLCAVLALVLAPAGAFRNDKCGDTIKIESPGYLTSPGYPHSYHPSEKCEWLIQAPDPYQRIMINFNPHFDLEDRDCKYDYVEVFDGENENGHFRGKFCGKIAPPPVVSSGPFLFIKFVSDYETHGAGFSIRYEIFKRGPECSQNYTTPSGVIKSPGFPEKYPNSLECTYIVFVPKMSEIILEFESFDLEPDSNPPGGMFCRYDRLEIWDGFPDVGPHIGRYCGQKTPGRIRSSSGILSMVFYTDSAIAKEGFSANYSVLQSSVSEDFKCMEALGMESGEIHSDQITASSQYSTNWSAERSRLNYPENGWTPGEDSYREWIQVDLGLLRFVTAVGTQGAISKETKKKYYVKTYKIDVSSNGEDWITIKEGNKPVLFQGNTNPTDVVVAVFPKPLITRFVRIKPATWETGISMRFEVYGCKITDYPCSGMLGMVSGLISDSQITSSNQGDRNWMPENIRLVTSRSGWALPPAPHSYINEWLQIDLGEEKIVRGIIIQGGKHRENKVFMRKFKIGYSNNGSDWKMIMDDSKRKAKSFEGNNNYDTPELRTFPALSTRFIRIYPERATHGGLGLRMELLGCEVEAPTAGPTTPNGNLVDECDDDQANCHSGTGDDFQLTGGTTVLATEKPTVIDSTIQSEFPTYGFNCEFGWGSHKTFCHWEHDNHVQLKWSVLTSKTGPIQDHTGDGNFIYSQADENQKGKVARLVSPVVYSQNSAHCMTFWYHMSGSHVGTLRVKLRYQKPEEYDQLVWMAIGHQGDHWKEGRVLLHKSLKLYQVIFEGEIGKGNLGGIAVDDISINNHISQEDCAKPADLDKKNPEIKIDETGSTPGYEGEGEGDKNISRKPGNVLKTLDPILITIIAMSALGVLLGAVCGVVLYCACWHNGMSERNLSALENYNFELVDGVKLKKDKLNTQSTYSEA
CRFBP-R2 agonist = CRF-BP/CRF-R2 complex agonism; HEK293 CRF-R2/CRF-BP, calcium dye fluorescence (FLIPR); percent of saturating CRF peptide response; activation, % at 13.2 µM; 0.46% of 350,000 active;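 active means activation of at least 50%, plus an integration ratio under a set limit after plate pattern correction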;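 further: plate controls were neutral control wells without compound for no effect and CRF at EC100 for full effect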
The depositor's hits bear a star; i = inactive; / = no result given.

SMILES	Tn7 DDE FP	Tn6 DDE FP	proKLK7 act	CRFBP-R2 block	NRP1-CendR mod	CRFBP-R2 agonist
Cc1cc(C(=O)CN2C(=O)NC(C)(c3cc(F)ccc3F)C2=O)c(C)n1C1CC1 (stereo not drawn)	-2.5	-2.5	1.3	-11.9	3.9	0.2
C/C(=N\NC(=S)Nc1ccc(C)cc1)c1cccc(N)c1	-0.9	0.4	-0.2	16.8	2.6	179.3*
O=C1Nc2cc(Br)ccc2C1(O)c1ccccc1O (stereo not drawn)	-0.8	-5.7	-0.3	8.5	3.7	6.4
COc1ccc(NC(C)C(=O)N/N=C/c2ccccc2OCc2ccc(Br)cc2)cc1 (stereo not drawn)	-3.3	-5.7	1.3	0.4	21.9*	-0.2
Cc1cccc(C)c1-n1cccc1/C=C1/C(=N)N2C(=NC1=O)SN=C2S(C)(=O)=O	0.0	-6.6	-0.1	58.7*	-50.1	-0.7
O=c1oc2ccccc2cc1-c1ccccc1	3.2	0.4	0.4	-6.5	-4.7	-0.1
COc1ccc([C@H](C#Cc2ccccc2)CC(=O)O)cc1OC1CCCC1	10.7	1.6	0.0	/	/	/
CCOc1ccccc1-n1c(C)nc2cc(C(=O)O)ccc21	4.9	-5.9	-0.2	70.2*	9.3	0.9
Cc1nn(-c2ccccc2)nc1CNC(=O)C1CCC1	-6.6	9.4	0.3	-20.8	24.6*	0.6
O=C1c2ccc(Cl)cc2S(=O)(=O)c2cccc(C(=O)N3CCC(Cc4ccccc4)CC3)c21	-4.0	8.9	-0.3	3.9	25.8*	-0.5
COCCCn1c(SCC(=O)NCc2ccco2)nc2sc3c(c2c1=O)CCC3	-2.1	-0.2	0.2	-8.8	-1.7	-1.8
O=C(O)c1ccc(CSC2CCCCC2)cc1	-1.9	3.5	-0.3	11.5	22.1*	-0.2
CNc1cccc(-c2cc(OC)ccc2OC)n1	1.2	-2.9	-0.4	/	5.4	/
O=C(OC12CCCN(C1)/C(=C/c1cccc(Cl)c1)C2)c1ccco1 (stereo not drawn)	-2.7	1.2	0.4	/	/	/
CCOc1ccc(N(CC(=O)N2CCC(Cc3ccccc3)CC2)S(C)(=O)=O)cc1	-3.6	10.1	0.0	-12.9	28.9*	6.9
O=C(Nc1ccc(SC(F)F)cc1)c1ccc2c(=O)n3c(nc2c1)CCC3	-2.8	5.2	0.4	5.7	9.6	74.0*
CC(=O)Nc1ccc(S(=O)(=O)N2CCC(c3nnc(-c4ccc(C)cc4)o3)CC2)cc1	/	/	/	77.4*	-4.4	-5.4
CN1CCN(C2=CC3=CC(=C(C#N)C#N)CCC3CC2)CC1 (stereo not drawn)	/	/	/	-172.5	131.9	240.7*
C=CC(=O)NC1CCCCN(C)C1=O (stereo not drawn)	-1.9	-0.6	-0.1	/	/	/
CC(=O)N/N=C/c1cc(C(C)C)cc(/C=N/NC(C)=O)c1O	-1.1	1.5	-61.9	-47.5	40.9*	92.1*
C#CCOCCOCCOCCNc1nc(N2CCN(C(=O)[C@H](CCCCN)n3cc([C@@H](N)C(C)CC)nn3)CC2)nc(N2CCN(C(=O)[C@H](CCCCN)n3cc([C@@H](N)CC(C)C)nn3)CC2)n1 (stereo partly drawn)	-5.9	5.1	0.5	-5.5	22.2*	-0.7
COC(=O)Cc1ccc(NC(=S)NCCC(C)C)cc1	-1.5	-0.7	0.4	87.6*	-8.2	-2.0
COc1ccc(-n2c(SCC(=O)Nc3cc(C)c(NC(=O)c4ccccc4)cc3OC)nnc2-c2ccccc2F)cc1	-4.1	-1.7	-2.2	/	/	/
O=C1/C(=C/c2ccc(N3CCCC3)cc2)NC(=S)N1C1CC1	-19.0	-10.0	0.0	-192.2	126.0	176.2*
Cc1ccc(SCC(=O)OCC(=O)N(CCC#N)c2ccccc2)cc1	3.0	3.1	-0.5	1.1	31.3*	0.0
SMILES	Tn7 DDE FP	Tn6 DDE FP	proKLK7 act	CRFBP-R2 block	NRP1-CendR mod	CRFBP-R2 agonist
C[C@@H]1CN([C@H](C)CO)C(=O)c2cc(NC(=O)Nc3ccc(C(F)(F)F)cc3)ccc2O[C@H]1CN(C)S(=O)(=O)c1ccc(Cl)cc1	0.0	43.6*	-0.8	-3.2	-15.4	2.0
COC(=O)[C@]12C[C@H](CC(=O)N3CCCC3)C(=O)N(Cc3ccc(Cl)cc3Cl)C1=C[C@H](COCc1ccccc1)O[C@@H]2C	0.6	10.1	0.7	/	/	/
Cc1c(N=C2N=C(NC(=O)c3ccc(F)cc3)c3ccccc32)c(=O)n(-c2ccccc2)n1C	1.2	9.3	-0.4	-54.2	132.8	65.3*
C=c1[nH]cc(C(C)c2c(C)n(C)c3ccccc23)/c1=C/C (stereo not drawn)	7.2	7.9	0.0	/	/	/
CN(C)c1ccc(NC(=O)COC(=O)Cn2nnc3ccccc32)cc1	5.5	-3.8	0.3	93.2*	8.0	-0.3
CCN(CC)C(=O)CC[C@@H]1CC[C@]2(CCCN(S(=O)(=O)c3ccccc3)C2)O1	-3.0	-7.1	0.7	/	/	/
COc1cc(/C=C2\SC(=S)N(C(C(=O)O)c3ccccc3)C2=O)ccc1O (stereo not drawn)	-11.1	-1.0	1.0	-51.3	-271.7	52.7*
C=CCNC(=O)CN(Cc1ccccc1)S(=O)(=O)c1ccc(C)cc1	-4.0	4.4	-0.3	0.9	-25.5	-2.5
COCc1cc(=O)n2[nH]c(-c3cccc(Br)c3)cc2n1	4.5	-13.7	0.8	17.0	2.3	-1.5
Fc1ccc(C2=Nn3c(nnc3C3CCCCC3)SC2)cc1	1.4	1.7	-0.1	/	/	/
COC(=O)[C@]12C[C@H](CC(=O)N3CCCCC3)C(=O)N(Cc3cccc4ccccc34)C1=C[C@H](C1CCCC1)O[C@@H]2C	4.6	3.7	-0.4	/	/	/
Cn1c(=O)c2c(ncn2CC(COCc2ccccc2)OCc2ccccc2)n(C)c1=O (stereo not drawn)	-0.3	-1.7	0.0	-4.2	29.6*	-0.8
Nc1nnnn1/N=C/c1cc(Cl)ccc1O	3.9	5.2	6.6	-16.7	-5.2	34.2
COc1cc(/C=N/N=C2\CC3CCC2(C)C3(C)C)ccc1O (stereo not drawn)	4.9	10.8	-0.9	2.0	22.6*	0.6
CC(=O)CSc1nnc(-c2ccc(S(=O)(=O)N3CCCC3)cc2)n1C	1.7	8.1	0.0	0.3	25.2*	-0.2
COc1ccc(-c2nnc(SCC(=O)N/N=C\C=C/c3ccco3)n2-c2ccc(C)cc2)cc1	-0.3	-4.8	0.2	/	/	/
O=C(NC1CCCCC1)c1cccc2c1C(=O)c1ccc(N3CCCC3)cc1S2(=O)=O	-6.8	-7.5	-4.8	-19.5	145.9	36.5
Cc1ccc(N2CCN(C(=O)CN3C(=O)c4ccccc4C3=O)CC2)cc1	10.4	-4.0	-0.5	55.7*	3.8	0.1
N#CC1=C(N)SC(N)=C(C#N)C1CCc1ccccc1	-11.3	1.2	0.0	-41.1	126.1	103.1*
